From ChEMBL document CHEMBL2390847, “Synthesis and biological evaluation of novel phosphatidylinositol 3-kinase inhibitors: Solubilized 4-substituted benzimidazole analogs of 2-(difluoromethyl)-1-[4,6-di(4-morpholinyl)-1,3,5-triazin-2-yl]-1H-benzimidazole (ZSTK474)” (Eur J Med Chem, 2013)

Tests used:
[1] = target: PI3-kinase p110-delta/p85-alpha (Homo sapiens, UniProt O00329); test: Inhibition of recombinant PI3K p110delta/p85alpha (unknown origin) using phosphotidylinositol as susbstrate after 1 hr by thin layer paper chromatographic analysis in presence of [gamma-33P]ATP; type: protein-complex assay
[2] = target: PI3-kinase p110-alpha/p85-alpha (Homo sapiens, UniProt P42336); test: Inhibition of recombinant PI3K p110alpha/p85alpha (unknown origin) using phosphotidylinositol as susbstrate after 1 hr by thin layer paper chromatographic analysis in presence of [gamma-33P]ATP; type: protein-complex assay
[3] = Cytotoxicity against human NZB5 cells expressing wild type PI3K p110alpha assessed as growth inhibition after 5 days by [3H]-thymidine incorporation assay; type: functional, cell-based
Procedure, shortened: (§1)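 NZB5 (medulloblastoma, wild-type p110α) and NZOV9 (ovarian endometrioid adenocarcinoma, Y1021C p110α) cells cultured with drug for 5 days; proliferation by [³H]-thymidine incorporation at end; IC50 as 50% inhibition versus controls, averaged over at least two determinations.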

PI3K p110 beta/p85 alpha = PI3K p110 beta/p85 alpha (Homo sapiens, UniProt P42338); test: Inhibition of recombinant PI3K p110beta/p85alpha (unknown origin) using phosphotidylinositol as susbstrate after 1 hr by thin layer paper chromatographic analysis in presence of [gamma-33P]ATP; type: protein-complex assay
[4] = Cytotoxicity against human NZOV9 cells expressing PI3K p110alpha Y1021C mutant assessed as growth inhibition after 5 days by [3H]-thymidine incorporation assay; type: functional, cell-based; procedure, shortened: as §1
[5] = Antitumor activity against human U87MG cells xenografted in rag1-deficient mouse assessed as tumor growth inhibition at 15 mg/kg, ip qd measured after 7 days relative to control; conditions: U-87 MG, 168 h, read-out: TGI
Mus musculus [6] = test: Toxicity in rag1-deficient mouse xenografted with human U87MG cells assessed as body weight loss at 15 mg/kg, ip qd after 14 days relative to control; type: organism-based, U-87MG ATCC; parameters: dose 15 mg/kg, route intraperitoneal; conditions: in vivo, 336 h
[7] = Antitumor activity against human U87MG cells xenografted in rag1-deficient mouse assessed as tumor growth inhibition at 40 mg/kg, ip qd measured after 7 days relative to control; conditions: U-87 MG, 168 h, read-out: TGI
Mus musculus [8] = test: Toxicity in rag1-deficient mouse xenografted with human U87MG cells assessed as body weight loss at 40 mg/kg, ip qd after 14 days relative to control; type: organism-based, U-87MG ATCC; parameters: dose 40 mg/kg, route intraperitoneal; conditions: in vivo, 336 h
Mus musculus [9] = test: Toxicity in rag1-deficient mouse xenografted with human U87MG cells assessed as mortality at 40 mg/kg, ip qd after 14 days relative to control; type: organism-based, U-87MG ATCC; parameters: dose 40 mg/kg, route intraperitoneal; conditions: in vivo, 336 h
Procedure, shortened: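 Female specific-pathogen-free Rag1−/− mice given 5 × 10⁶ U87MG cells s.c. in PBS on the right flank. Dosing started 3–4 weeks later, once tumors averaged about 8 mm. Drug was given i.p. daily for 14 days at 10 mL/kg as free base, in 10% DMSO, 15% Cremophor EL, 15% EtOH and 60% saline. Bodyweight and tumor volume were recorded every 2–3 days.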

[10] = Aqueous solubility of the compound in water by HPLC analysis; type: physicochemical
Procedure, shortened: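 Solid mixed with water to make 2 mM, sonicated 15 min, centrifuged; supernatant diluted 2-fold, recentrifuged, analysed by C18 HPLC (acetonitrile/45 mM ammonium formate pH 3.5 gradient); peak area compared with DMSO standard.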

[11] = target: T1, Phosphatidylinositol 4,5-bisphosphate 3-kinase catalytic subunit alpha isoform (Homo sapiens, UniProt P42336, H1047R); test: Inhibition of PI3K p110alpha H1047R mutant in human HCT116 cells assessed as inhibition of AKT/PKB phosphorylation at Thr308 incubated for 15 mins prior to insulin stimulation measured after 5 mins by immunoblot analysis; type: cell-based, HCT-116
[12] = Antitumor activity against human U87MG cells xenografted in rag1-deficient mouse assessed as tumor growth inhibition at 60 mg/kg, ip qd measured after 7 days relative to control; conditions: U-87 MG, 168 h, read-out: TGI
[13] = AUC (infinity) in C57 mouse at 10 mg/kg, ip; type: ADME, organism-based; parameters: dose 10 mg/kg, route intraperitoneal, time infinity; conditions: plasma
Procedure, shortened: (§2)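 Male specific pathogen-free age-matched C57 mice; single 10 mg/kg i.p. dose in 10% EtOH; animals culled at multiple time points; blood by cardiac puncture into EDTA, plasma separated by centrifugation, protein precipitated in MeOH.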

[14] = Half life in C57 mouse at 10 mg/kg, ip; type: ADME, organism-based; parameters: dose 10 mg/kg, route intraperitoneal; conditions: in vivo; procedure, shortened: as §2
Mus musculus [15] = test: Toxicity in rag1-deficient mouse xenografted with human U87MG cells assessed as body weight loss at 60 mg/kg, ip qd after 14 days relative to control; type: organism-based, U-87MG ATCC; parameters: dose 60 mg/kg, route intraperitoneal; conditions: in vivo, 336 h
[16] = Cmax in C57 mouse at 10 mg/kg, ip; type: ADME, organism-based; parameters: dose 10 mg/kg, route intraperitoneal; conditions: in vivo; procedure, shortened: as §2
Mus musculus [17] = test: Toxicity in rag1-deficient mouse xenografted with human U87MG cells assessed as mortality without preceding sings of toxicity at 60 mg/kg, ip qd after 14 days relative to control; type: organism-based, U-87MG ATCC; parameters: dose 60 mg/kg, route intraperitoneal; conditions: in vivo, 336 h
[18] = target: T1, Phosphatidylinositol 4,5-bisphosphate 3-kinase catalytic subunit alpha isoform; test: Inhibition of PI3K p110alpha H1047R mutant in human HCT116 cells assessed as inhibition of AKT/PKB phosphorylation at Ser473 incubated for 15 mins prior to insulin stimulation measured after 5 mins by immunoblot analysis; type: cell-based, HCT-116
[19] = Tmax in C57 mouse at 10 mg/kg, ip; type: ADME, organism-based; parameters: dose 10 mg/kg, route intraperitoneal; conditions: in vivo; procedure, shortened: as §2

Chain of PI3K p110 beta/p85 alpha (P27986 whole entry): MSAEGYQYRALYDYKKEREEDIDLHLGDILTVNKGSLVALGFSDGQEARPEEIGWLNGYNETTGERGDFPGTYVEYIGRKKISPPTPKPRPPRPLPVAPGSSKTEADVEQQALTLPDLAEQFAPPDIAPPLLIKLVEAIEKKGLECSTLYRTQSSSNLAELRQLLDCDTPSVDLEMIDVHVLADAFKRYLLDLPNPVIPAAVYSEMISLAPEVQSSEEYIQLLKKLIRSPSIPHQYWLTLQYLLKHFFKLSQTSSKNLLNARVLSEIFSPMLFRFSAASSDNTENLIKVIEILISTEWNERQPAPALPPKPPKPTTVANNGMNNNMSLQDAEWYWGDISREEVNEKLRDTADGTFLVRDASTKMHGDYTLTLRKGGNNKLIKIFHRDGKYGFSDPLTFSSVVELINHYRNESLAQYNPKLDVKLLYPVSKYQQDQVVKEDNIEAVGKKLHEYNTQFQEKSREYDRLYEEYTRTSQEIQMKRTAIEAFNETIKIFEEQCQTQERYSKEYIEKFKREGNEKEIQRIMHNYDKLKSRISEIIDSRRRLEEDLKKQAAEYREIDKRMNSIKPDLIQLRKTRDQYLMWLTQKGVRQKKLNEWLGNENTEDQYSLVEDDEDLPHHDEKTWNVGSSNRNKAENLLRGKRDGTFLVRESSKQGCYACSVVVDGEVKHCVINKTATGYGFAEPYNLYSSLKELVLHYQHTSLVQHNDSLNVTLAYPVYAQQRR
Chain of PI3K p110 beta/p85 alpha (P42338 whole entry): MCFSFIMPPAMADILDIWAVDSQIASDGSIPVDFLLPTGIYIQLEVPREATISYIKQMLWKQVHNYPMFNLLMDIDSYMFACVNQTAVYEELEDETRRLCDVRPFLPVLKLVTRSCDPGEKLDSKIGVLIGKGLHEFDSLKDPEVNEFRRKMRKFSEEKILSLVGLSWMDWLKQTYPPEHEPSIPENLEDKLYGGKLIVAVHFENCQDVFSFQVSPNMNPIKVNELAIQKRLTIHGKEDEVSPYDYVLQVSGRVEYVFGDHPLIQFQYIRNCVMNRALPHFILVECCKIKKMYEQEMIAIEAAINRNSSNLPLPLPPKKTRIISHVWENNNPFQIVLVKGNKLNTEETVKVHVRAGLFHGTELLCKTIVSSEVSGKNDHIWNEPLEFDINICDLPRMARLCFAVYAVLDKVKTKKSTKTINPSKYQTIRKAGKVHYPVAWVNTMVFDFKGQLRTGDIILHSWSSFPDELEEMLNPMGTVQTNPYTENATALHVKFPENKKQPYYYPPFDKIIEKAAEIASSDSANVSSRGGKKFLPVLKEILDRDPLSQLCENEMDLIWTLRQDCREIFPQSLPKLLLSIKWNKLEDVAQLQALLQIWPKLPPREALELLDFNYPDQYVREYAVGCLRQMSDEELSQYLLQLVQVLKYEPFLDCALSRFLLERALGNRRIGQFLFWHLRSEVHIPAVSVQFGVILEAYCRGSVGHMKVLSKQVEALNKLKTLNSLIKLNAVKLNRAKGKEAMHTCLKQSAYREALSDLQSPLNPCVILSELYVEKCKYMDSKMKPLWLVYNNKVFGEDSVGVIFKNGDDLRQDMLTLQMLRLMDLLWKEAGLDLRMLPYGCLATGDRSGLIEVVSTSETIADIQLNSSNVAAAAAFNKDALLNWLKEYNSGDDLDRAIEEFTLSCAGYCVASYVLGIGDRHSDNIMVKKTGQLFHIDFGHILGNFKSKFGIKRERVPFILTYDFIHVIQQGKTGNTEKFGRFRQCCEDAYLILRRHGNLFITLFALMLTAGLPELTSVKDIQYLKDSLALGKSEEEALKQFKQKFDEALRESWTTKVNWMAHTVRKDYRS
Chain of PI3-kinase p110-delta/p85-alpha (P27986 whole entry): as the sequence (P27986 whole entry) above
Chain of PI3-kinase p110-delta/p85-alpha (O00329 whole entry): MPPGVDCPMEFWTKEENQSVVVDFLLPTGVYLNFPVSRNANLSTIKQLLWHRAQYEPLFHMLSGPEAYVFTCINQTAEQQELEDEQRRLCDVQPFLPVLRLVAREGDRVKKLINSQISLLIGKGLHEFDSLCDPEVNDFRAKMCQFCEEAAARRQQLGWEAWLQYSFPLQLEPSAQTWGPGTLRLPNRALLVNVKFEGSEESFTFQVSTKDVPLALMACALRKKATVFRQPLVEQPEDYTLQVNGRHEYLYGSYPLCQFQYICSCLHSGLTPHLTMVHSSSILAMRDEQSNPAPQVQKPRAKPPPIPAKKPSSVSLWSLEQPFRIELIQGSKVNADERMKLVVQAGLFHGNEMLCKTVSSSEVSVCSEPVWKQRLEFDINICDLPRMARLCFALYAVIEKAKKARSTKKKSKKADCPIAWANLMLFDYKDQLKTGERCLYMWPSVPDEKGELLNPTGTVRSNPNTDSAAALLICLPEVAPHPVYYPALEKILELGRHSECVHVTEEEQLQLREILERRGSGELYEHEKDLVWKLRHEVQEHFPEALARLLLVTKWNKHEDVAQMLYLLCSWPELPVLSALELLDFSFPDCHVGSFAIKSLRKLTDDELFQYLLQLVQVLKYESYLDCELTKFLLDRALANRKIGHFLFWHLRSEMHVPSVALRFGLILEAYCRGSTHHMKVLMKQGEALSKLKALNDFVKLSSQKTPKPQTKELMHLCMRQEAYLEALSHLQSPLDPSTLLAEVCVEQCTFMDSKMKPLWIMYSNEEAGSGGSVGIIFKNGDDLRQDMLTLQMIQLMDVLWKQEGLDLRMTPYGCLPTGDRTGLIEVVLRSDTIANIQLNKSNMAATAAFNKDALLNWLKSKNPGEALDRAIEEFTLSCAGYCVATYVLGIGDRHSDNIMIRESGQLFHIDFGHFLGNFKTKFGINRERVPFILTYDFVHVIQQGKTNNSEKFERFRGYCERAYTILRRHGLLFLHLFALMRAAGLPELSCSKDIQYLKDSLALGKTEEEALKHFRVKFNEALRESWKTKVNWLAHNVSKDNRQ
Chain of PI3-kinase p110-alpha/p85-alpha (P27986 whole entry): as the sequence (P27986 whole entry) above
Chain of PI3-kinase p110-alpha/p85-alpha (P42336 whole entry): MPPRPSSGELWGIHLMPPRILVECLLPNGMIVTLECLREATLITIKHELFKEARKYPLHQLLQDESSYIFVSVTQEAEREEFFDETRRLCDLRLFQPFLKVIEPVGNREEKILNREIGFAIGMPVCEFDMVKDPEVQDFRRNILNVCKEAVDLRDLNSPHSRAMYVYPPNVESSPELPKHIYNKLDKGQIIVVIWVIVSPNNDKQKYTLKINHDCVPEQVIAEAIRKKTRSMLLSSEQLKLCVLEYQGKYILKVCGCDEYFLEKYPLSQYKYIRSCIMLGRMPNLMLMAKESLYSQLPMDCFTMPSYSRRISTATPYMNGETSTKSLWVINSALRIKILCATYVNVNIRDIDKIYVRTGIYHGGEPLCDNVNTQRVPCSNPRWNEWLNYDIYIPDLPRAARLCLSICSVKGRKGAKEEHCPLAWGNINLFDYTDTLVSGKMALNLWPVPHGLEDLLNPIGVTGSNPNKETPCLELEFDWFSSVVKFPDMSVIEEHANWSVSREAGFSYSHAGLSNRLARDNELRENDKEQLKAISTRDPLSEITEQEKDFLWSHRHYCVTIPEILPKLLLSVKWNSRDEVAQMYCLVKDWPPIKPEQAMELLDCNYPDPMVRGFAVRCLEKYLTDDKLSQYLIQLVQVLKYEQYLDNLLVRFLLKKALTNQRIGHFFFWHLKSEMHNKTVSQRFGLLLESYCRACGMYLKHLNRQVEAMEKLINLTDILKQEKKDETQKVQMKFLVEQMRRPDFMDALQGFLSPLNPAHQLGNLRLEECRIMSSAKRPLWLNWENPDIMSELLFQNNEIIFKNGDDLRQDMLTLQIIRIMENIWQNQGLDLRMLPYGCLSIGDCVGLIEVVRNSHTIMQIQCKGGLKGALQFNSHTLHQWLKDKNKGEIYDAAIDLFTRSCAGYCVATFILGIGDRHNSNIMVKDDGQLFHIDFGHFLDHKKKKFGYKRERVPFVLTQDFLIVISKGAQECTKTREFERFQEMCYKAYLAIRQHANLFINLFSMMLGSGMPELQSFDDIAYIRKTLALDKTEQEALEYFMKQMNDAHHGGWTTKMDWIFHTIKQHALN
T1 sequence (P42336 whole entry H1047R, canonical isoform): as the sequence (P42336 whole entry) above, with H1047R counted along it

Row | IC50 [1] | IC50 [2] | IC50 (PI3K p110 beta/p85 alpha) | SMILES | IC50 [3] | IC50 [4] | other results
1 | 15 nM | 174 nM | 73 nM | CN(C)CCNc1cccc2c1nc(C(F)F)n2-c1nc(N2CCOCC2)nc(N2CCOCC2)n1 | 200 nM | 110 nM | 
2 | 19 nM | 35 nM | 105 nM | CN(C)CCOc1cccc2c1nc(C(F)F)n2-c1nc(N2CCOCC2)nc(N2CCOCC2)n1 | 450 nM | 150 nM | 
3 | 20 nM | 17 nM | 130 nM | NCCOc1cccc2c1nc(C(F)F)n2-c1nc(N2CCOCC2)nc(N2CCOCC2)n1 | 52 nM | 22 nM | 
4 | 99 nM | 379 nM | 1040 nM | CN(C)CC(=O)Nc1cccc2c1nc(C(F)F)n2-c1nc(N2CCOCC2)nc(N2CCOCC2)n1 | 50 nM | 50 nM | 
5 | 4.7 nM | 12 nM | 24 nM | OCC(O)COc1cccc2c1nc(C(F)F)n2-c1nc(N2CCOCC2)nc(N2CCOCC2)n1 (stereo not given) | 26 nM | 25 nM | 
6 | 52 nM | 119 nM | 740 nM | NCC(=O)Nc1cccc2c1nc(C(F)F)n2-c1nc(N2CCOCC2)nc(N2CCOCC2)n1 | 140 nM | 60 nM | 
7 | 112 nM | 486 nM | 1260 nM | CN(C)CCC(=O)Nc1cccc2c1nc(C(F)F)n2-c1nc(N2CCOCC2)nc(N2CCOCC2)n1 | 290 nM | 140 nM | 
8 | 2.6 nM | 5.3 nM | 16 nM | OCCOc1cccc2c1nc(C(F)F)n2-c1nc(N2CCOCC2)nc(N2CCOCC2)n1 | 60 nM | 60 nM | 
9 | 210 nM | 855 nM | 3010 nM | NCCC(=O)Nc1cccc2c1nc(C(F)F)n2-c1nc(N2CCOCC2)nc(N2CCOCC2)n1 | 440 nM | 120 nM | 
10 | 22 nM | 10 nM | 170 nM | OCCCOc1cccc2c1nc(C(F)F)n2-c1nc(N2CCOCC2)nc(N2CCOCC2)n1 | 71 nM | 18 nM | 
11 | 13 nM | 33 nM | 30 nM | CN(C)CC(O)COc1cccc2c1nc(C(F)F)n2-c1nc(N2CCOCC2)nc(N2CCOCC2)n1 (stereo not given) | 330 nM | 110 nM | 
12 | 39 nM | 52 nM | 274 nM | O=C(O)COc1cccc2c1nc(C(F)F)n2-c1nc(N2CCOCC2)nc(N2CCOCC2)n1 | 8500 nM | 3400 nM | 

The next lines start with the compound.

Row | SMILES | IC50 [1] | IC50 [2] | IC50 (PI3K p110 beta/p85 alpha) | IC50 [3] | IC50 [4] | other results
13 | FC(F)c1nc2c(OCCN3CCOCC3)cccc2n1-c1nc(N2CCOCC2)nc(N2CCOCC2)n1 | 53 nM | 130 nM | 150 nM | 105 nM | 71 nM | 
14 | Cn1c(=O)n(-c2ccc(C(C)(C)C#N)cc2)c2c3cc(-c4cnc5ccccc5c4)ccc3ncc21 [DACTOLISIB] |  |  |  |  |  | inhibition in vivo at 15 mg/kg [5]: 60.3%; Activity (Mus musculus [6]): 5%
15 | FC(F)c1nc2c(OCCCN3CCOCC3)cccc2n1-c1nc(N2CCOCC2)nc(N2CCOCC2)n1 | 18 nM | 29 nM | 76 nM | 60 nM | 30 nM | 
16 | OC(COc1cccc2c1nc(C(F)F)n2-c1nc(N2CCOCC2)nc(N2CCOCC2)n1)CN1CCOCC1 (stereo not given) | 5.5 nM | 41 nM | 53 nM | 54 nM | 25 nM | 
17 | FC(F)c1nc2ccccc2n1-c1nc(N2CCOCC2)nc(N2CCOCC2)n1 [ZSTK-474] |  |  |  |  |  | inhibition in vivo at 40 mg/kg [7]: 67.6%; Activity (Mus musculus [8]): 19%; Activity (Mus musculus [9]): Toxic
18 | NCCCOc1cccc2c1nc(C(F)F)n2-c1nc(N2CCOCC2)nc(N2CCOCC2)n1 | 28 nM | 28 nM | 75 nM | 32 nM | 9 nM | 
19 | CN(C)CCCOc1cccc2c1nc(C(F)F)n2-c1nc(N2CCOCC2)nc(N2CCOCC2)n1.Cl |  |  |  |  |  | solubility [10]: 25 mg/mL
20 | CN(C)CCCOc1cccc2c1nc(C(F)F)n2-c1nc(N2CCOCC2)nc(N2CCOCC2)n1 | 4.5 nM | 11 nM | 7.3 nM | 170 nM | 40 nM | IC50 [11]: 74 nM; inhibition in vivo at 60 mg/kg [12]: 56.3%; AUC(0-inf) [13]: 2.59 µM·h; half-life [14]: 93.6 min; Activity (Mus musculus [15]): 5%; Cmax [16]: 1940 nM; Activity (Mus musculus [17]): Toxic; IC50 [18]: 36 nM; Tmax [19]: 15 min
